According to ChEMBL document CHEMBL4689842, “EUbOPEN Chemogenomics Library wave 1” (2021):

System: HEK-293T
Assay: Multiplex assay against HEK293T;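 as to Population Tubulin-Different-Phenotype (%): share of the cells with healthy nuclei that show this phenotype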
Type: toxicity, cell-based
Conditions: human
In short: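 Live cells carried four stains from seeding: Hoechst33342, BioTracker Green Microtubule Cytoskeleton Dye, MitoTracker Red and Annexin V Alexa Fluor 680. They were imaged on a CQ1 microscope at 37°C and 5% CO2 after compound addition. Using CellPathfinder machine-learning gating, cells were split into Hoechst high-intensity objects or normal cells, normal cells into healthy, pyknosed or fragmented nuclei, and pyknosed cells into mitotic or apoptotic; tubulin, mitochondrial-mass and membrane-permeability phenotypes are per cents of healthy-nucleus cells.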

[1] = 12 h, 1 µM, compound concentration 1 uM, replicate 1
[2] = 12 h, 1 µM, compound concentration 1 uM, replicate 2
[3] = 12 h, 10 µM, compound concentration 10 uM, replicate 1
[4] = 12 h, 10 µM, compound concentration 10 uM, replicate 2
[5] = 24 h, 1 µM, compound concentration 1 uM, replicate 1
[6] = 24 h, 1 µM, compound concentration 1 uM, replicate 2
[7] = 24 h, 10 µM, compound concentration 10 uM, replicate 1
[8] = 24 h, 10 µM, compound concentration 10 uM, replicate 2
[9] = 48 h, 1 µM, compound concentration 1 uM, replicate 1
[10] = 48 h, 1 µM, compound concentration 1 uM, replicate 2
[11] = 48 h, 10 µM, compound concentration 10 uM, replicate 1
[12] = 48 h, 10 µM, compound concentration 10 uM, replicate 2

Which results are given for `CC(C)OC(=O)N1CCC(Oc2ncnc3c2cnn3-c2ccc(S(C)(=O)=O)cc2F)CC1`?
Population Apoptotic (%) [1]: 57%; Population Fragmented Nuclei (%) [1]: 8%; Population Healthy Nuclei (%) [1]: 35%; Population Hoechst High Intensity Objects (%) [1]: 14%; Population Membrane Permeable-Phenotype (%) [1]: 4%; Population Mitochondria Different-Phenotype (%) [1]: 80%; Population Mitotic Cells (%) [1]: 42%; Population Normal (%) [1]: 85%; Population Pyknosed Nuclei (%) [1]: 56%; Population Tubulin-Different-Phenotype (%) [1]: 39%; Total Cell Count [1]: 225; Population Apoptotic (%) [2]: 12%; Population Fragmented Nuclei (%) [2]: 5%; Population Healthy Nuclei (%) [2]: 49%; Population Hoechst High Intensity Objects (%) [2]: 4%; Population Membrane Permeable-Phenotype (%) [2]: 5%; Population Mitochondria Different-Phenotype (%) [2]: 11%; Population Mitotic Cells (%) [2]: 87%; Population Normal (%) [2]: 95%; Population Pyknosed Nuclei (%) [2]: 44%; Population Tubulin-Different-Phenotype (%) [2]: 9%; Total Cell Count [2]: 220; Population Apoptotic (%) [3]: 53%; Population Fragmented Nuclei (%) [3]: 16%; Population Healthy Nuclei (%) [3]: 32%; Population Hoechst High Intensity Objects (%) [3]: 18%; Population Membrane Permeable-Phenotype (%) [3]: 6%; Population Mitochondria Different-Phenotype (%) [3]: 93%; Population Mitotic Cells (%) [3]: 46%; Population Normal (%) [3]: 81%; Population Pyknosed Nuclei (%) [3]: 51%; Population Tubulin-Different-Phenotype (%) [3]: 61%; Total Cell Count [3]: 186; Population Apoptotic (%) [4]: 5%; Population Fragmented Nuclei (%) [4]: 5%; Population Healthy Nuclei (%) [4]: 45%; Population Hoechst High Intensity Objects (%) [4]: 3%; Population Membrane Permeable-Phenotype (%) [4]: 8%; Population Mitochondria Different-Phenotype (%) [4]: 15%; Population Mitotic Cells (%) [4]: 94%; Population Normal (%) [4]: 96%; Population Pyknosed Nuclei (%) [4]: 49%; Population Tubulin-Different-Phenotype (%) [4]: 20%; Total Cell Count [4]: 220; Population Apoptotic (%) [5]: 51%; Population Fragmented Nuclei (%) [5]: 11%; Population Healthy Nuclei (%) [5]: 39%; Population Hoechst High Intensity Objects (%) [5]: 15%; Population Membrane Permeable-Phenotype (%) [5]: 4%; Population Mitochondria Different-Phenotype (%) [5]: 58%; Population Mitotic Cells (%) [5]: 48%; Population Normal (%) [5]: 84%; Population Pyknosed Nuclei (%) [5]: 48%; Population Tubulin-Different-Phenotype (%) [5]: 35%; Total Cell Count [5]: 254; Population Apoptotic (%) [6]: 11%; Population Fragmented Nuclei (%) [6]: 7%; Population Healthy Nuclei (%) [6]: 62%; Population Hoechst High Intensity Objects (%) [6]: 3%; Population Membrane Permeable-Phenotype (%) [6]: 9%; Population Mitochondria Different-Phenotype (%) [6]: 11%; Population Mitotic Cells (%) [6]: 88%; Population Normal (%) [6]: 96%; Population Pyknosed Nuclei (%) [6]: 29%; Population Tubulin-Different-Phenotype (%) [6]: 16%; Total Cell Count [6]: 277; Population Apoptotic (%) [7]: 46%; Population Fragmented Nuclei (%) [7]: 13%; Population Healthy Nuclei (%) [7]: 38%; Population Hoechst High Intensity Objects (%) [7]: 18%; Population Membrane Permeable-Phenotype (%) [7]: 1%; Population Mitochondria Different-Phenotype (%) [7]: 75%; Population Mitotic Cells (%) [7]: 53%; Population Normal (%) [7]: 81%; Population Pyknosed Nuclei (%) [7]: 48%; Population Tubulin-Different-Phenotype (%) [7]: 67%; Total Cell Count [7]: 194; Population Apoptotic (%) [8]: 3%; Population Fragmented Nuclei (%) [8]: 4%; Population Healthy Nuclei (%) [8]: 65%; Population Hoechst High Intensity Objects (%) [8]: 3%; Population Membrane Permeable-Phenotype (%) [8]: 4%; Population Mitochondria Different-Phenotype (%) [8]: 22%; Population Mitotic Cells (%) [8]: 96%; Population Normal (%) [8]: 96%; Population Pyknosed Nuclei (%) [8]: 30%; Population Tubulin-Different-Phenotype (%) [8]: 29%; Total Cell Count [8]: 268; Population Apoptotic (%) [9]: 59%; Population Fragmented Nuclei (%) [9]: 14%; Population Healthy Nuclei (%) [9]: 48%; Population Hoechst High Intensity Objects (%) [9]: 16%; Population Membrane Permeable-Phenotype (%) [9]: 5%; Population Mitochondria Different-Phenotype (%) [9]: 21%; Population Mitotic Cells (%) [9]: 40%; Population Normal (%) [9]: 83%; Population Pyknosed Nuclei (%) [9]: 36%; Population Tubulin-Different-Phenotype (%) [9]: 25%; Total Cell Count [9]: 312; Population Apoptotic (%) [10]: 5%; Population Fragmented Nuclei (%) [10]: 8%; Population Healthy Nuclei (%) [10]: 79%; Population Hoechst High Intensity Objects (%) [10]: 3%; Population Membrane Permeable-Phenotype (%) [10]: 3%; Population Mitochondria Different-Phenotype (%) [10]: 4%; Population Mitotic Cells (%) [10]: 94%; Population Normal (%) [10]: 96%; Population Pyknosed Nuclei (%) [10]: 11%; Population Tubulin-Different-Phenotype (%) [10]: 17%; Total Cell Count [10]: 463; Population Apoptotic (%) [11]: 50%; Population Fragmented Nuclei (%) [11]: 18%; Population Healthy Nuclei (%) [11]: 41%; Population Hoechst High Intensity Objects (%) [11]: 16%; Population Membrane Permeable-Phenotype (%) [11]: 3%; Population Mitochondria Different-Phenotype (%) [11]: 60%; Population Mitotic Cells (%) [11]: 49%; Population Normal (%) [11]: 83%; Population Pyknosed Nuclei (%) [11]: 39%; Population Tubulin-Different-Phenotype (%) [11]: 53%; Total Cell Count [11]: 237; Population Apoptotic (%) [12]: 11%; Population Fragmented Nuclei (%) [12]: 5%; Population Healthy Nuclei (%) [12]: 82%; Population Hoechst High Intensity Objects (%) [12]: 3%; Population Membrane Permeable-Phenotype (%) [12]: 4%; Population Mitochondria Different-Phenotype (%) [12]: 3%; Population Mitotic Cells (%) [12]: 88%; Population Normal (%) [12]: 96%; Population Pyknosed Nuclei (%) [12]: 11%; Population Tubulin-Different-Phenotype (%) [12]: 23%; Total Cell Count [12]: 480
